The source of these data is ChEMBL document CHEMBL4270555, “Synthesis and biological evaluation of magnolol derivatives as melatonergic receptor agonists with potential use in depression” (Eur J Med Chem, 2018).

Data set [1] has as its system Mus musculus. Briefly: Antidepressant activity in Kunming mouse assessed as decrease in immobility duration at 40 mg/kg, po by forced swim test relative to control. It is filed as functional. On the set-up: scale not given: the % may be the effect or the level left. An outline of the steps: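 Male Kunming mice (18–20 g) given 10, 20 or 40 mg/kg orally; fluoxetine and agomelatine 20 mg/kg as references. Each mouse swam 6 min in a cylinder (25 × 15 cm) holding 10 cm of water at 25 ± 1 °C. Immobility over the last 4 min was scored by video tracking; n = 10, mean ± SEM versus vehicle.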

The test system of data set [2] is Mus musculus. As to the kind of experiment: Increase in 5-hydroxyindole-3-acetic acid level in Kunming mouse hypothalamus at 40 mg/kg, po treated for 7 days by HPLC-ECD analysis. The data set is classed as functional, organism-based. An outline of the steps: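 Male Kunming mice (18–20 g) given vehicle or 40 mg/kg for 7 days, then killed by cervical dislocation. Frontal cortex, hippocampus, striatum, hypothalamus and thalamus dissected on ice, homogenized in ice-cold 0.2 M perchloric acid with 0.1 mM EDTA, centrifuged 15,000 rpm, 20 min, 4 °C. Supernatant analysed by HPLC-ECD at +0.50 V; phosphate/octanesulfonate mobile phase pH 3.0 with 12% methanol. Levels in ng/g, mean ± SEM.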

A further data set deals with Rattus norvegicus. Briefly: Toxicity in Sprague-Dawley rat assessed as caustic injuries at 2000 mg/kg, po measured over 4 hrs. The data set is classed as organism-based. Conditions: in vivo. In outline:
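Following OECD 425, adult SD rats (180–220 g), six per group: vehicle (0.5% CMC-Na) controls, plus males and females given 2000 mg/kg orally. Watched continuously for 4 h for behaviour, breathing, cutaneous, sensory and gastrointestinal signs, then hourly to 24 h and every 6 h for the next 48 h.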

Data set [3] in a line: Retention time of the compound by UPLC-IT-TOF-MS analysis. The data set is classed as physicochemical. An outline of the steps: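 Retention on C18 column (100 × 2.1 mm, 1.8 µm) at 30 °C; mobile phase A 0.05% formic acid in water, B 0.05% formic acid in acetonitrile, 0.2 mL/min, linear 5–100% B over 0–18.0 min; IT-TOF-MS detection in positive and negative modes.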
Data set [4] can be described thus: Drug metabolism in Sprague-Dawley rat plasma assessed as (2S,3S,4S,5R,6S)-3,4,5-trihydroxy-6-(5-(1-hydroxyallyl)-5'-(1-hydroxypropyl)-2'-((2S,3R,4S,5S,6R)-3,4,5-trihydroxy-6-(hydroxymethyl)tetrahydro-2H-pyran-2-yloxy)biphenyl-2-yloxy)tetrahydro-2H-pyran-2-carboxylic acid formation at 100 mg/kg, po by UPLC-IT-TOF-MS analysis. To be noted: in vivo. It is filed as ADME, organism-based. In outline:
(§1)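 Rats (n = 6) housed in metabolic cages received 100.0 mg/kg orally; controls received 0.5% CMC-Na. Plasma, urine and faeces were collected and analyzed by LC-IT-TOF-MS on a C18 column at 30 °C. Gradient 5–100% acetonitrile with 0.05% formic acid over 18 min at 0.2 mL/min; positive and negative ion MS/MS.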

Data set [5] is described as follows: Drug metabolism in Sprague-Dawley rat plasma assessed as 5'-(1-hydroxyallyl)-5-propyl-2'-((2S,3R,4S,5S,6R)-3,4,5-trihydroxy-6-(hydroxymethyl)tetrahydro-2H-pyran-2-yloxy)biphenyl-2-yl hydrogen sulfate formation at 100 mg/kg, po by UPLC-IT-TOF-MS analysis. It is filed as ADME, organism-based. Conditions: in vivo. An outline of the steps: as §1
The nature of data set [6]: Drug metabolism in Sprague-Dawley rat feces assessed as 5'-(1-hydroxyallyl)-5-propyl-2'-((2S,3R,4S,5S,6R)-3,4,5-trihydroxy-6-(hydroxymethyl)tetrahydro-2H-pyran-2-yloxy)biphenyl-2-yl hydrogen sulfate formation at 100 mg/kg, po by UPLC-IT-TOF-MS analysis. It is filed as ADME, organism-based. Conditions: in vivo. In outline: as §1
Data set [7] in a line: Drug metabolism in Sprague-Dawley rat urine assessed as 5'-(1-hydroxyallyl)-5-(1-hydroxypropyl)-2'-((2S,3R,4S,5S,6R)-3,4,5-trihydroxy-6-(hydroxymethyl)tetrahydro-2H-pyran-2-yloxy)biphenyl-2-yl hydrogen sulfate formation at 100 mg/kg, po by UPLC-IT-TOF-MS analysis. The data set is classed as ADME, organism-based. Conditions: in vivo. An outline of the steps: (§2)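 Male/unspecified SD rats (n = 6) housed individually in metabolic cages, dosed orally at 100.0 mg/kg; controls given 0.5% CMC-Na orally. Plasma, urine and faeces collected. LC-IT-TOF-MS on C18 column at 30 °C, formic acid (0.05%) water/acetonitrile gradient 5–100% B over 18 min, 0.2 mL/min; positive and negative ion modes with automatic MS/MS.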

Data set [8] can be described thus: Drug metabolism in Sprague-Dawley rat plasma assessed as 2'-hydroxy-5'-(1-hydroxyallyl)-5-propylbiphenyl-2-yl hydrogen sulfate formation at 100 mg/kg, po by UPLC-IT-TOF-MS analysis. Conditions: in vivo. It is filed as ADME, organism-based. In outline: as §1
Data set [9] in a line: Drug metabolism in Sprague-Dawley rat plasma assessed as (2S,3S,4S,5R,6S)-6-(5'-allyl-5-(1-hydroxyallyl)-2'-((2S,3R,4S,5S,6R)-3,4,5-trihydroxy-6-(hydroxymethyl)tetrahydro-2H-pyran-2-yloxy)biphenyl-2-yloxy)-3,4,5-trihydroxytetrahydro-2H-pyran-2-carboxylic acid formation at 100 mg/kg, po by UPLC-IT-TOF-MS analysis. It is filed as ADME, organism-based. Conditions: in vivo. An outline of the steps:
as §1

Data set [10] is described as follows: Drug metabolism in Sprague-Dawley rat feces assessed as (2S,3S,4S,5R,6S)-6-(5'-allyl-5-(1-hydroxyallyl)-2'-((2S,3R,4S,5S,6R)-3,4,5-trihydroxy-6-(hydroxymethyl)tetrahydro-2H-pyran-2-yloxy)biphenyl-2-yloxy)-3,4,5-trihydroxytetrahydro-2H-pyran-2-carboxylic acid formation at 100 mg/kg, po by UPLC-IT-TOF-MS analysis. It is filed as ADME, organism-based. Conditions: in vivo. In outline:
as §1

Data set [11] is described as follows: Drug metabolism in Sprague-Dawley rat plasma assessed as 5,5'-diallyl-2'-((2S,3R,4S,5S,6R)-3,4,5-trihydroxy-6-(hydroxymethyl)tetrahydro-2H-pyran-2-yloxy)biphenyl-2-yl hydrogen sulfate formation at 100 mg/kg, po by UPLC-IT-TOF-MS analysis. The data set is classed as ADME, organism-based. Conditions: in vivo. In outline:
as §2

The nature of data set [12]: Drug metabolism in Sprague-Dawley rat plasma assessed as 5'-acryloyl-2'-hydroxy-5-propionylbiphenyl-2-yl hydrogen sulfate formation at 100 mg/kg, po by UPLC-IT-TOF-MS analysis. The data set is classed as ADME, organism-based. To be noted: in vivo. In outline: as §2
Data set [13] can be described thus: Drug metabolism in Sprague-Dawley rat urine assessed as (2S,3R,4S,5S,6R)-2-(5'-allyl-2'-hydroxy-5-(1-hydroxyallyl)biphenyl-2-yloxy)-6-(hydroxymethyl)tetrahydro-2H-pyran-3,4,5-triol formation at 100 mg/kg, po by UPLC-IT-TOF-MS analysis. The data set is classed as ADME, organism-based. Conditions: in vivo. In outline:
as §2

Data set [14] is described as follows: Drug metabolism in Sprague-Dawley rat plasma assessed as (2S,3S,4S,5R,6S)-6-(5-acryloyl-2'-hydroxy-5'-(1-hydroxyallyl)biphenyl-2-yloxy)-3,4,5-trihydroxytetrahydro-2H-pyran-2-carboxylic acid formation at 100 mg/kg, po by UPLC-IT-TOF-MS analysis. To be noted: in vivo. It is filed as ADME, organism-based. In outline:
as §1

Data set [15] can be described thus: Drug level in Sprague-Dawley rat feces at 100 mg/kg, po by UPLC-IT-TOF-MS analysis. It is filed as ADME, organism-based. To be noted: in vivo. In outline:
as §1

A short description of data set [16]: Drug metabolism in Sprague-Dawley rat urine assessed as 5,5'-diallyl-2'-hydroxybiphenyl-2-yl hydrogen sulfate formation at 100 mg/kg, po by UPLC-IT-TOF-MS analysis. The data set is classed as ADME, organism-based. Conditions: in vivo. An outline of the steps: as §2
Data set [17] can be described thus: Drug metabolism in Sprague-Dawley rat feces assessed as 5,5'-diallyl-2'-hydroxybiphenyl-2-yl hydrogen sulfate formation at 100 mg/kg, po by UPLC-IT-TOF-MS analysis. It is filed as ADME, organism-based. Conditions: in vivo. In outline:
as §1

Activity calls are given as the source filed them. The calls are words filed in the database; no cut-off is given here.

`C=CCc1ccc(O)c(-c2cc(CC=C)ccc2O[C@@H]2O[C@H](CO)[C@@H](O)[C@H](O)[C@H]2O)c1`: the Activity in the data set on Mus musculus [1] is 37.66%; with Rattus norvegicus, “Non-Toxic”. Besides, the outcome in the data set with Mus musculus [2] was Active. Moreover, in data set [3], the Retention_time came to 11.23 min. In addition, the Drug metabolism entry was “Metabolite_Notdetected” in data set [4]; “Metabolite_Notdetected” in data set [5]; “Metabolite_Detected” in data set [6]; “Metabolite_Detected” in data set [7]; “Metabolite_Notdetected” in data set [8]; “Metabolite_Notdetected” in data set [9]. In addition, the Drug metabolism entry in [10] was “Metabolite_Detected”; in data set [11] it was “Metabolite_Notdetected”; in data set [12], “Metabolite_Notdetected”; in data set [13] it was “Metabolite_Detected”; in [14] it was “Metabolite_Notdetected”; in data set [16], “Metabolite_Notdetected”. For the same compound, in data set [17], the Drug metabolism result is on record as “Metabolite_Detected”. Also, in [15], the Drug uptake entry was “Not Active”.
